Calls of active or inactive are those of the source. The calls are words filed in the database; no cut-off is given here.
Columns and labels:
[1] = target: T1, Nuclear factor erythroid 2-related factor 2 (Mus musculus) (UniProt Q60795); assay: Induction of Nrf2-dependent HO1 protein expression in mouse CATH.a cells at 0.1 uM after 24 hrs by western blot analysis; type: cell-based
T1 sequence (whole entry): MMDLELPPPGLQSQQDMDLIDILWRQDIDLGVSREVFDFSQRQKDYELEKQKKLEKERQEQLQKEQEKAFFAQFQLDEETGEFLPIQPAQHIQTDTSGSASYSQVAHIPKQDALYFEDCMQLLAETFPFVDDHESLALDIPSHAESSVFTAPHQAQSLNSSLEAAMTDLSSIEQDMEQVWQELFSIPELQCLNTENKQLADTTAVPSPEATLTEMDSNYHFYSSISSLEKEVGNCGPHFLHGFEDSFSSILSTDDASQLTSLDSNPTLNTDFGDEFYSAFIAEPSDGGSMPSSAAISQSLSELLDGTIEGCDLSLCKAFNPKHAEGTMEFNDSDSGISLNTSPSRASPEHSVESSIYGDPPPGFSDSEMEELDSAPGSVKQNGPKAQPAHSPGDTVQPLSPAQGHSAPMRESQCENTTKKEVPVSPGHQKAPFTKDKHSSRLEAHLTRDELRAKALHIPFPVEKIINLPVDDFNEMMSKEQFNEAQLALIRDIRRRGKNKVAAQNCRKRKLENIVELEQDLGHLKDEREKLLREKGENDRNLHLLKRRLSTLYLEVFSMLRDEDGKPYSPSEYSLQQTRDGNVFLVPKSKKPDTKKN
Summary of the method: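 Cells (CATH.a) exposed to graded concentrations for 24 h, lysed in RIPA buffer with protease inhibitors. Equal protein separated on 10% SDS gel, blotted; primary antibodies overnight at 4 °C, HRP secondary, chemiluminescence. Densitometry normalized to β-actin. At least duplicate cultures, fold of untreated control ± SEM.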

[2] = target: T1, Nuclear factor erythroid 2-related factor 2 (Mus musculus); assay: Induction of Nrf2-dependent NQO1 gene expression in mouse CATH.a cells at 10 uM after 6 hrs by RT-PCR analysis relative to control; type: cell-based
Summary of the method: (§1)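 CATH.a cells grown in RPMI 1640 with 8% horse serum and 4% FBS, exposed to graded concentrations for 6 h. mRNA analysed by RT-PCR with gene-specific primers, products run on 1% agarose gel, band densitometry normalized to GAPDH. At least duplicate cultures; fold induction versus untreated control ± SEM.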

[3] = species on record: Mus musculus; assay: Neuroprotection against BH4-induced mouse CATH.a cell death assessed as cell viability at 0.1 uM treated for 20 hrs prior to BH4 challenge for 24 hrs by ATP assay; type: functional
Summary of the method: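 CATH.a cells (2.4 × 10⁴/well) pretreated with graded concentrations for 20 h, then challenged with 200 μM BH4 for a further 24 h. Viability as cellular ATP by CellTiter-Glo luminescence. At least duplicate cultures, percent of untreated control ± SEM, compared with BH4-treated cells.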

[4] = target: T1, Nuclear factor erythroid 2-related factor 2 (Mus musculus); assay: Induction of Nrf2-dependent GCLC gene expression in mouse CATH.a cells at 0.1 uM after 6 hrs by RT-PCR analysis; type: cell-based; summary of the method: as §1
[5] = target: T1, Nuclear factor erythroid 2-related factor 2 (Mus musculus); assay: Induction of Nrf2 nuclear translocation in mouse CATH.a cells at 10 uM after 3 hrs by western blot analysis relative to control; type: cell-based
Summary of the method: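 Mouse DAergic CATH.a cells treated at various concentrations for 3 h. Nuclei isolated by hypotonic HEPES buffer/NP-40 lysis, then nuclear proteins extracted in 400 mM NaCl HEPES buffer. Nrf2 Western blot with lamin B as nuclear marker, chemiluminescent detection, densitometry. At least duplicate cultures, expressed as fold induction over untreated control ± SEM.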

How did the Activity [1] turn out when COc1ccccc1S(=O)(=O)/C=C/c1ccccc1Cl was run?
Its Activity is “inactive”.

And the fold change (FC) [2]?
Its fold change (FC) is 5.67.

What about the Activity [3] of the same compound?
Its Activity is “Active”.

What about the Activity [4] of the same compound?
The Activity was “inactive”.

What about the fold change (FC) [5] of the same compound?
The fold change (FC) was 3.5.
